Experiments:
[1] = biological target: T1, Tyrosine-protein phosphatase non-receptor type 2 (Homo sapiens) (UniProt P17706); test: Inhibition of TCPTP (unknown origin) assessed as inhibition rate at 90 uM
T1 sequence (whole entry): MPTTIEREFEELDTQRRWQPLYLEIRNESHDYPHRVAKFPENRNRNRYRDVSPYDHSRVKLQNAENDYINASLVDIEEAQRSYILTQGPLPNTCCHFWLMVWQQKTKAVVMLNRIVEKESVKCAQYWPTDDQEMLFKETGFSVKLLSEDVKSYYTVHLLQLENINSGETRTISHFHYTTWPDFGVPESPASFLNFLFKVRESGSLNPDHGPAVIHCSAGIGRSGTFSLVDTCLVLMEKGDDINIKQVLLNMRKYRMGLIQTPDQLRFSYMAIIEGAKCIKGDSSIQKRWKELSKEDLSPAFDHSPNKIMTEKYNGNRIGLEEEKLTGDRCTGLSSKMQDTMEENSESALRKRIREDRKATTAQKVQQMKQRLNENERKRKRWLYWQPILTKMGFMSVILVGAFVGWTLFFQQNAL

[2] = biological target: T2, Tyrosine-protein phosphatase non-receptor type 1 (Homo sapiens) (UniProt P18031); conditions: 90 uM
T2 sequence (whole entry): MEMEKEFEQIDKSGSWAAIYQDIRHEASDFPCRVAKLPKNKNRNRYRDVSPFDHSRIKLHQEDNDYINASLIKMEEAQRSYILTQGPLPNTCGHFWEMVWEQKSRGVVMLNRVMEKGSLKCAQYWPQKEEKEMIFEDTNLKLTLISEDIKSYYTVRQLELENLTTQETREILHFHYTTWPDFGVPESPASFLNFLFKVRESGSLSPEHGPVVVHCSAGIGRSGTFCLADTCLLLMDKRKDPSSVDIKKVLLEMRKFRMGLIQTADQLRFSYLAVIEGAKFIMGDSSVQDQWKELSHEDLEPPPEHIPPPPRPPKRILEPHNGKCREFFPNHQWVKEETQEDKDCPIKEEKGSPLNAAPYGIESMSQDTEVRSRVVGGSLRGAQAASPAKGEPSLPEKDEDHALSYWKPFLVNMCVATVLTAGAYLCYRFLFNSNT

[3] = biological target: Tyrosine-protein phosphatase non-receptor type 6 (Homo sapiens) (UniProt P29350); test: Inhibition of SHP1 (unknown origin) assessed as inhibition rate at 90 uM
[4] = biological target: T3, Tyrosine-protein phosphatase non-receptor type 1 (Homo sapiens, UniProt P18031); test: Inhibition of PTP1B (unknown origin)
T3 sequence (P18031 whole entry): T2 sequence (whole entry)
In short: (§1)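 PTP1B enzymatic assay with RK-682 as the positive control. For the single-point screen, compounds were tested at a final 100 µM. For dose–response, inhibition was measured over a range of compound concentrations, and IC50 was obtained by regression analysis.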

HepG2 = test: Induction of Akt phosphorylation in insulin-stimulated human HepG2 cells assessed as pAkt/Akt ratio at 50 uM after 5 mins by western blotting analysis relative to control; format: functional
In short: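 HepG2 cells were treated with compound at 50 µM, then stimulated with insulin. pAkt was assessed by western blotting at 0 and 5 min after insulin. DMSO served as the negative control and sodium orthovanadate (200 µM) as the positive control. Values are expressed relative to control.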

[5] = biological target: T4, Tyrosine-protein phosphatase non-receptor type 11 (Homo sapiens) (UniProt Q06124); test: Inhibition of SHP2 (unknown origin) assessed as inhibition rate at 90 uM
T4 sequence (whole entry): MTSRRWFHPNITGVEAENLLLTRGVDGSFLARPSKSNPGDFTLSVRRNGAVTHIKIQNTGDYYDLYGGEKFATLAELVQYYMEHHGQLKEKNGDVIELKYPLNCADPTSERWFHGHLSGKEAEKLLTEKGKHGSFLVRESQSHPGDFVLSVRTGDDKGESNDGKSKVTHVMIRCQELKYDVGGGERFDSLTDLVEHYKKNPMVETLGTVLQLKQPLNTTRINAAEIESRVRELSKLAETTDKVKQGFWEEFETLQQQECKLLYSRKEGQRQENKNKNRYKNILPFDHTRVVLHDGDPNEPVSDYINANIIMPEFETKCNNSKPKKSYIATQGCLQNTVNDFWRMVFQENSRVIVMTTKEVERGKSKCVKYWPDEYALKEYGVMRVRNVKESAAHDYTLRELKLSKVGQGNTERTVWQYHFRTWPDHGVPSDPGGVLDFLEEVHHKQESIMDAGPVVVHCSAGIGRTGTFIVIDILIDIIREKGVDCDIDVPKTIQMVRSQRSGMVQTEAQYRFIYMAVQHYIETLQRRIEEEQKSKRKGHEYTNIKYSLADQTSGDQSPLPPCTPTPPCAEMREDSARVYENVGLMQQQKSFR

[6] = biological target: T3, Tyrosine-protein phosphatase non-receptor type 1; test: Non-competitive inhibition of PTP1B (unknown origin) assessed as hydrolysis of para-nitrophenylphosphate by Lineweaver-Burk plot
In short: (§2)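 Kinetic study of PTP1B varying both compound and p-nitrophenylphosphate substrate concentrations. Mode was read from Lineweaver–Burk plots. Slopes from those plots were replotted against compound concentration (secondary plot), and Ki was calculated from that plot.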

[7] = biological target: Dual specificity protein phosphatase 3 (Homo sapiens) (UniProt P51452); test: Inhibition of VHR (unknown origin) assessed as inhibition rate at 90 uM
[8] = biological target: T2, Tyrosine-protein phosphatase non-receptor type 1 (Homo sapiens); test: Inhibition of PTP1B (unknown origin) assessed as inhibition rate at 100 uM; in short: as §1
Homo sapiens [9] = organism: Homo sapiens; test: Ratio of inhibition rate for PTP1B (unknown origin) at 75 uM to inhibition rate for SHP2 (unknown origin) at 100 uM
Homo sapiens [10] = organism: Homo sapiens; test: Ratio of inhibition rate for PTP1B (unknown origin) at 75 uM to inhibition rate for TCPTP (unknown origin) at 100 uM
Homo sapiens [11] = organism: Homo sapiens; test: Ratio of inhibition rate for PTP1B (unknown origin) at 75 uM to inhibition rate for SHP1 (unknown origin) at 100 uM
[12] = biological target: T4, Tyrosine-protein phosphatase non-receptor type 11 (Homo sapiens); test: Inhibition of SHP2 (unknown origin) assessed as inhibition rate at 100 uM
Homo sapiens [13] = organism: Homo sapiens; test: Ratio of inhibition rate for PTP1B (unknown origin) at 75 uM to inhibition rate for VHR (unknown origin) at 100 uM
[14] = biological target: Dual specificity protein phosphatase 3 (Homo sapiens) (UniProt P51452); test: Inhibition of VHR (unknown origin) assessed as inhibition rate at 100 uM
[15] = biological target: T1, Tyrosine-protein phosphatase non-receptor type 2 (Homo sapiens); test: Inhibition of TCPTP (unknown origin) assessed as inhibition rate at 100 uM
[16] = biological target: Tyrosine-protein phosphatase non-receptor type 6 (Homo sapiens) (UniProt P29350); test: Inhibition of SHP1 (unknown origin) assessed as inhibition rate at 100 uM
Homo sapiens [17] = organism: Homo sapiens; test: Ratio of inhibition rate for PTP1B (unknown origin) at 75 uM to inhibition rate for SHP2 (unknown origin) at 75 uM
[18] = biological target: T3, Tyrosine-protein phosphatase non-receptor type 1; test: Competitive inhibition of PTP1B (unknown origin) assessed as hydrolysis of para-nitrophenylphosphate by Lineweaver-Burk plot; in short: as §2
[19] = biological target: T4, Tyrosine-protein phosphatase non-receptor type 11 (Homo sapiens); test: Inhibition of SHP2 (unknown origin) assessed as inhibition rate at 75 uM
[20] = biological target: Dual specificity protein phosphatase 3 (Homo sapiens) (UniProt P51452); test: Inhibition of VHR (unknown origin) assessed as inhibition rate at 75 uM
Homo sapiens [21] = organism: Homo sapiens; test: Ratio of inhibition rate for PTP1B (unknown origin) at 75 uM to inhibition rate for VHR (unknown origin) at 75 uM
Homo sapiens [22] = organism: Homo sapiens; test: Ratio of inhibition rate for PTP1B (unknown origin) at 75 uM to inhibition rate for SHP1 (unknown origin) at 75 uM
[23] = biological target: T2, Tyrosine-protein phosphatase non-receptor type 1 (Homo sapiens); test: Inhibition of PTP1B (unknown origin) assessed as inhibition rate at 75 uM
[24] = biological target: T1, Tyrosine-protein phosphatase non-receptor type 2 (Homo sapiens); test: Inhibition of TCPTP (unknown origin) assessed as inhibition rate at 75 uM
Homo sapiens [25] = organism: Homo sapiens; test: Ratio of inhibition rate for PTP1B (unknown origin) at 75 uM to inhibition rate for TCPTP (unknown origin) at 75 uM
[26] = biological target: Tyrosine-protein phosphatase non-receptor type 6 (Homo sapiens) (UniProt P29350); test: Inhibition of SHP1 (unknown origin) assessed as inhibition rate at 75 uM

Sequence of Dual specificity protein phosphatase 3 (Homo sapiens) (P51452 whole entry, looked up): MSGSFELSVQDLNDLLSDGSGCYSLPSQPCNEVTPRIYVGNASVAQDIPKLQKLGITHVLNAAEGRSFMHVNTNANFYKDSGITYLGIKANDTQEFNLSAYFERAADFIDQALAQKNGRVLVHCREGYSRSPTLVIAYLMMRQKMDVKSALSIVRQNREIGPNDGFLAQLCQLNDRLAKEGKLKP
Sequence of Tyrosine-protein phosphatase non-receptor type 6 (Homo sapiens) (P29350 whole entry): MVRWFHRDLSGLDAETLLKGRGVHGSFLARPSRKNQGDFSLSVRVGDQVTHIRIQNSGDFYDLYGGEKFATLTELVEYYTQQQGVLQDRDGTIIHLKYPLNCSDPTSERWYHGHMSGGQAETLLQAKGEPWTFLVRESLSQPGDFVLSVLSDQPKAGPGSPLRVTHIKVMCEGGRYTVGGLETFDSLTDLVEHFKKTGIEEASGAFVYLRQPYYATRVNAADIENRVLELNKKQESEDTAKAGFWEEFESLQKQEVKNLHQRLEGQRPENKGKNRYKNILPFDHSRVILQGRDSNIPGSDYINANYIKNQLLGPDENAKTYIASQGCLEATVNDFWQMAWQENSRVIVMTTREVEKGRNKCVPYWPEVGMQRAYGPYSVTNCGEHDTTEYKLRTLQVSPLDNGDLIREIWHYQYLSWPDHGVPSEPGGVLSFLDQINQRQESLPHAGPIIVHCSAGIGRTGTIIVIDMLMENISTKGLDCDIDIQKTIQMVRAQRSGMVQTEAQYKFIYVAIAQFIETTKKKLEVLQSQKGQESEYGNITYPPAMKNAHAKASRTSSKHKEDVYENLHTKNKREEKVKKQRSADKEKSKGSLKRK

| SMILES | IC50 [4] [µM] | pAkt/Akt ratio (HepG2) | Ki [6] [µM] | inhibition [8] [%] | Ratio (Homo sapiens [9]) | Ratio (Homo sapiens [10]) | Ratio (Homo sapiens [11]) | inhibition [12] [%] | Ratio (Homo sapiens [13]) | inhibition [14] [%] | inhibition [15] [%] | inhibition [16] [%] | other results |
| --- | --- | --- | --- | --- | --- | --- | --- | --- | --- | --- | --- | --- | --- |
| CC(=O)Oc1cc2nccc3c4ccccc4n(c1=O)c23 | 28.9 | 2.1 | 18.4 |  |  |  |  |  |  |  |  |  | inhibition [1]: 22.1%; inhibition [2]: 90.3%; inhibition [3]: 30.2%; inhibition [5]: 23%; inhibition [7]: 46% |
| CCc1c2n(C)ccc3c-2n(c(=O)c1=O)c1ccccc31 | 27.8 | 1.2 | 20 | 91 | 3.6 | 2.3 | 4.4 | 25 | 4.6 | 19.7 | 40 | 20.6 |  |
| Cn1ccc2c3n(c(=O)c(=O)cc1-3)c1ccccc21 | 19.8 | 2.4 |  |  |  |  |  |  |  |  |  |  | Ratio (Homo sapiens [17]): 5.6; Ki [18]: 7.07 µM; inhibition [19]: 16.3%; inhibition [20]: 20.6%; Ratio (Homo sapiens [21]): 4.4; Ratio (Homo sapiens [22]): 6.9; inhibition [23]: 91.4%; inhibition [24]: 29%; Ratio (Homo sapiens [25]): 3.2; inhibition [26]: 13.2% |
| COc1ccc2c3ccn(C)c4cc(=O)c(=O)n(c3-4)c2c1 | 19.2 | 1.8 | 12.9 | 93.8 | 2.1 | 6.3 | 3.3 | 44.4 | 1.5 | 61.4 | 15 | 28.7 |  |

Reference: ChEMBL document CHEMBL3400011, “Canthinone alkaloids are novel protein tyrosine phosphatase 1B inhibitors” (Bioorg Med Chem Lett, 2015)
